# ChEMBL document CHEMBL1649438, “Activities of ceftobiprole and other cephalosporins against extracellular and intracellular (THP-1 macrophages and keratinocytes) forms of methicillin-susceptible and methicillin-resistant Staphylococcus aureus” (Antimicrob Agents Chemother, 2009)
# Key:
# Staphylococcus aureus [1] = experiment: Antimicrobial activity against methicillin-susceptible Staphylococcus aureus […] infected in human THP-1 cells assessed as change in bacterial count after 24 hrs at pH 5.5; format: functional, organism-based; conditions: THP-1, 24 h
# Method in brief: (§1)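 THP-1 macrophages infected as described previously, with a postphagocytosis inoculum of 1.5 × 10⁶ to 3.0 × 10⁶ CFU/mg cell protein. Cells were exposed 24 h to increasing extracellular antibiotic concentrations. Response is the change in log10 CFU/mg protein from the inoculum (n = 3), fitted to a Hill function. E0 and Emax were extrapolated to infinitely low and high concentrations. EC50 and static concentration (graphical interpolation) are expressed as multiples of the broth MIC at pH 5.5 or 7.4.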
# Staphylococcus aureus [2] = experiment: Antimicrobial activity against Panton-valentine leucocidin-positive community-acquired methicillin-resistant Staphylococcus aureus NRS192 infected in human THP-1 cells assessed as bacterial count per mg of cell protein at high extracellular compound concentration after 24 hrs at pH 5.5; format: functional
# Method in brief: (§2)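 THP-1 human macrophages infected with S. aureus (postphagocytosis inoculum 1.5 × 10^6 to 3.0 × 10^6 CFU/mg cell protein), then incubated 24 h with increasing extracellular antibiotic concentrations. Change in log10 CFU/mg cell protein from the postphagocytosis inoculum, n = 3. Hill function fitted on log-transformed data. Low-concentration value (E0) and high-concentration value (Emax) are extrapolated. Where a pH is given, concentrations are expressed as multiples of the broth MIC at that pH.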
# Staphylococcus aureus [3] = experiment: Antimicrobial activity against Panton-valentine leucocidin-positive community-acquired methicillin-resistant Staphylococcus aureus NRS192 infected in human THP-1 cells assessed as change in bacterial count after 24 hrs at pH 7.4; format: functional, organism-based; conditions: NRS192, THP-1, 24 h; method in brief: as §2
# Staphylococcus aureus [4] = experiment: Antimicrobial activity against methicillin-susceptible Staphylococcus aureus […] infected in human THP-1 cells assessed as bacterial count per mg of cell protein at low extracellular compound concentration after 24 hrs at pH 7.4; format: functional; conditions: pooled result: one value given for 6 cell lines, strains, targets or settings
# Method in brief: (§3)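 Human THP-1 macrophage-like cells were infected with S. aureus to a postphagocytosis inoculum of 1.5 × 10^6 to 3.0 × 10^6 CFU/mg cell protein. Cells were then exposed 24 h to increasing extracellular antibiotic concentrations. Response was the log10 CFU change per mg protein from the postphagocytosis inoculum, n = 3. A Hill function was fitted on log-transformed axes. E0 and Emax were extrapolated to infinitely low and high concentrations. Cs was read by graphical interpolation. Concentrations were expressed as multiples of the broth MIC at pH 5.5 or pH 7.4.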
# Staphylococcus aureus [5] = experiment: Antimicrobial activity against hospital-acquired vancomycin-intermediate Staphylococcus aureus NRS18 infected in human THP-1 cells assessed as change in bacterial count after 24 hrs at pH 7.4; format: functional, organism-based; conditions: NRS18, THP-1, 24 h; method in brief: as §1
# MecA = molecular target: T1, MecA (Staphylococcus aureus, UniProt Q7DHH4); experiment: Binding affinity to Staphylococcus aureus ATCC […] PBP2a by Western blotting at pH 5.5 in presence of 100 uM Bocillin FL
# T1 sequence (Q7DHH4 whole entry): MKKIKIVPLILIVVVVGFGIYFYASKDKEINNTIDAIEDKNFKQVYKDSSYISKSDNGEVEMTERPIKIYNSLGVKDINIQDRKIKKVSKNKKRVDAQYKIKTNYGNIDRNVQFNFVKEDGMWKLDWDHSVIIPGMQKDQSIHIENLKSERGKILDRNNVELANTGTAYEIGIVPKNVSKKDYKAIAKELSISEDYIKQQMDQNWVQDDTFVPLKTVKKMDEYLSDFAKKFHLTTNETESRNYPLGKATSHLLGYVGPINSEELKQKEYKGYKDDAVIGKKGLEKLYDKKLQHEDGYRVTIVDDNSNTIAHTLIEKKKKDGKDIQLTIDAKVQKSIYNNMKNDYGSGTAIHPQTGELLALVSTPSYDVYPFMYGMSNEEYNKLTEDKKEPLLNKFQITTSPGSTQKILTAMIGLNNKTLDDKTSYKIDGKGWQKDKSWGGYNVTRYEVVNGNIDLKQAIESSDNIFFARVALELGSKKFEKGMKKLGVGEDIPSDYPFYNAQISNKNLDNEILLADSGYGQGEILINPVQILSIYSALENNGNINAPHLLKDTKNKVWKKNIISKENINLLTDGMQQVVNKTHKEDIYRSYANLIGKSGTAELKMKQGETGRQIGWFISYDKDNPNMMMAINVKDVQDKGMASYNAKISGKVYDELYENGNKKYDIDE
# Method in brief: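 Soluble truncated PBP 2a (ΔM1-Y23) was expressed in E. coli Rosetta 2(DE3) and purified. It was preincubated 25 min at 37°C with increasing cephalosporin concentrations, then 100 μM Bocillin FL was added for 25 min at 37°C at pH 5.5 or 7.4. Samples were run on SDS-PAGE and blotted with anti-bodipy antibody plus HRP secondary. Bands were detected by chemiluminescence and quantified by densitometry.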
# Staphylococcus aureus [6] = experiment: Antimicrobial activity against Panton-valentine leucocidin-positive community-acquired methicillin-resistant Staphylococcus aureus STA 44 infected in human THP-1 cells assessed as change in bacterial count after 24 hrs at pH 7.4; format: functional, organism-based; conditions: STA 44, THP-1, 24 h; method in brief: as §2
# Staphylococcus aureus [7] = experiment: Antimicrobial activity against methicillin-susceptible Staphylococcus aureus ATCC 11632 infected in human THP-1 cells assessed as bacterial count per mg of cell protein at low extracellular compound concentration after 24 hrs; format: functional; method in brief: as §3
# Staphylococcus aureus [8] = experiment: Antimicrobial activity against hospital-acquired vancomycin-intermediate Staphylococcus aureus NRS18 infected in human THP-1 cells assessed as bacterial count per mg of cell protein at low extracellular compound concentration after 24 hrs at pH 5.5; format: functional; method in brief: as §3
# Staphylococcus aureus [9] = experiment: Antimicrobial activity against methicillin-susceptible Staphylococcus aureus NRS52 infected in human THP-1 cells assessed as change in bacterial count after 24 hrs at pH 7.4; format: functional, organism-based; conditions: NRS52, THP-1, 24 h; method in brief: as §1
# Staphylococcus aureus [10] = experiment: Antimicrobial activity against Panton-valentine leucocidin-positive community-acquired methicillin-resistant Staphylococcus aureus N4042228 infected in human THP-1 cells assessed as bacterial count per mg of cell protein at high extracellular compound concentration after 24 hrs at pH 5.5; format: functional; method in brief: as §2
# Staphylococcus aureus [11] = experiment: Antimicrobial activity against Panton-valentine leucocidin-positive community-acquired methicillin-resistant Staphylococcus aureus NRS192 infected in human THP-1 cells assessed as change in bacterial count after 24 hrs; format: functional, organism-based; conditions: NRS192, THP-1, 24 h; method in brief: as §2
# Staphylococcus aureus [12] = experiment: Bacteriostatic activity against Panton-valentine leucocidin-positive community-acquired methicillin-resistant Staphylococcus aureus N4090440 infected in human THP-1 cells assessed as change in bacterial count after 24 hrs at pH 5.5; format: functional; method in brief: as §1
# Staphylococcus aureus [13] = experiment: Antimicrobial activity against hospital-acquired vancomycin-resistant Staphylococcus aureus VRS1 infected in human THP-1 cells assessed as change in bacterial count after 24 hrs at pH 7.4; format: functional, cell-based; conditions: VRS1, THP-1, 24 h; method in brief: as §1
# Staphylococcus aureus [14] = experiment: Antimicrobial activity against Panton-valentine leucocidin-positive community-acquired methicillin-resistant Staphylococcus aureus isolate MEH2225605 infected in human THP-1 cells assessed as bacterial count per mg of cell protein at high extracellular compound concentration after 24 hrs; format: functional; method in brief: as §2
# Staphylococcus aureus [15] = experiment: Antimicrobial activity against methicillin-susceptible Staphylococcus aureus […] infected in human THP-1 cells assessed as bacterial count per mg of cell protein at high extracellular compound concentration after 24 hrs at pH 5.5; format: functional; method in brief: as §3
smiles,measurement,setting,value
Nc1nc(/C(=N/O)C(=O)N[C@@H]2C(=O)N3C(C(=O)O)=C(/C=C4\CCN([C@@H]5CCNC5)C4=O)CS[C@H]23)ns1 [CEFTOBIPROLE],EC50,Staphylococcus aureus [1],0.41 × MIC
same,log10cfu,Staphylococcus aureus [2],-1.02
same,EC50,Staphylococcus aureus [3],0.33 ×MIC
same,log10cfu,Staphylococcus aureus [4],3.06
same,EC50,Staphylococcus aureus [5],0.28 ×MIC
same,IC50,MecA,1.9 µM
same,EC50,Staphylococcus aureus [6],0.33 ×MIC
same,log10cfu,Staphylococcus aureus [7],3.03
same,log10cfu,Staphylococcus aureus [8],2.63
same,EC50,Staphylococcus aureus [9],0.2 ×MIC
same,log10cfu,Staphylococcus aureus [10],-1.02
same,EC50,Staphylococcus aureus [11],0.7 mg/L
same,Activity,Staphylococcus aureus [12],1.45 × MIC
same,EC50,Staphylococcus aureus [13],0.28 ×MIC
same,log10cfu,Staphylococcus aureus [14],-0.97
same,log10cfu,Staphylococcus aureus [15],1.04
